Measured values as given in ChEMBL document CHEMBL1148959, “Annoglabayin, a novel dimeric kaurane diterpenoid, and apoptosis in Hep G2 cells of annomontacin from the fruits of Annona glabra” (2004).

Columns and labels:
Format in all cases: functional
[1] = test system: HepG2; assay: Induction of apoptosis in human HepG2 cells assessed as cellular membrane damage at 100 uM after 9 hrs using propidium iodide staining by FACS
Procedure, shortened: (§1)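 Treated or untreated for 3, 6, 9 or 24 h at 100 µM, Hep G2 cells were trypsinized and stained 10 min with 5 µg/mL PI. Argon laser excitation at 488 nm, emission >580 nm, ≥10 000 cells counted. Cells were classed as intact or membrane-damaged after gating out debris. At least three runs; a representative run is shown.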

[2] = test system: HepG2; assay: Cell cycle arrest in human HepG2 cells assessed as accumulation at G2M phase at 50 uM after 24 hrs using propidium iodide staining by FACS
Procedure, shortened: (§2)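 Hep G2 cells seeded at 5 × 10^5 per 60 mm dish 48 h ahead in DMEM with 10% FCS and antibiotics. Exposed 24 h; compound from DMSO stock diluted in medium. Adherent and floating cells pooled, fixed in PBS-MeOH (1:2) at 4 °C ≥18 h, then stained 30 min at room temperature in the dark with 50 µg/mL PI plus 50 µg/mL RNaseA. Flow cytometry at 488 nm excitation, emission >580 nm, doublets gated out; subG1 taken as the subdiploid fraction.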

[3] = test system: HepG2; assay: Cell cycle arrest in human HepG2 cells assessed as accumulation at G1 phase at 25 uM after 24 hrs using propidium iodide staining by FACS; procedure, shortened: as §2
[4] = test system: HepG2; assay: Induction of early apoptosis in human HepG2 cells assessed as number of cells with decreased mitochondrial transmembrane potential at 100 uM after 6 hrs using rhodamine 123 staining by FACS
Procedure, shortened: (§3)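 Hep G2 cells seeded 5 × 105 per 60 mm dish 48 h ahead in DMEM with 10% FCS, penicillin, streptomycin and amphotericin B. Compound diluted into medium from a 200 mM DMSO stock and applied for 3, 6, 9 or 24 h; untreated cells as control. Medium then replaced with 5 µM rhodamine 123 for 30 min in the dark. Cells trypsinized and mean rhodamine 123 fluorescence read by flow cytometry. Run at least three times, with a representative experiment shown.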

[5] = test system: HepG2; assay: Cell cycle arrest in human HepG2 cells assessed as accumulation at subG1 phase at 50 uM after 24 hrs using propidium iodide staining by FACS; procedure, shortened: as §2
[6] = test system: HepG2; assay: Cell cycle arrest in human HepG2 cells assessed as accumulation at S phase at 100 uM after 24 hrs using propidium iodide staining by FACS; procedure, shortened: as §2
[7] = test system: HepG2; assay: Effect on morphology in human HepG2 cells assessed as low cellular shape change at 100 uM after 3 hrs by FACS
Procedure, shortened: (§4)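 Hep G2 cells in DMEM/10% FCS were treated with or without 100 µM for 3, 6, 9 or 24 h, then trypsinized. Forward scatter (size) and side scatter (granularity) were read by flow cytometry. Normal versus low shape change was expressed as a percentage after gating out cellular debris. At least three runs; a representative run is shown.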

[8] = test system: HepG2; assay: Induction of apoptosis in human HepG2 cells assessed as cellular membrane damage at 100 uM after 6 hrs using propidium iodide staining by FACS; procedure, shortened: as §1
[9] = test system: HepG2; assay: Cell cycle arrest in human HepG2 cells assessed as accumulation at G1 phase at 50 uM after 24 hrs using propidium iodide staining by FACS; procedure, shortened: as §2
[10] = test system: HepG2; assay: Cell cycle arrest in human HepG2 cells assessed as accumulation at subG1 phase at 75 uM after 24 hrs using propidium iodide staining by FACS; procedure, shortened: as §2
[11] = test system: HepG2; assay: Cell cycle arrest in human HepG2 cells assessed as accumulation at G2M phase at 100 uM after 24 hrs using propidium iodide staining by FACS; procedure, shortened: as §2
[12] = test system: HepG2; assay: Induction of apoptosis in human HepG2 cells assessed as cellular membrane damage at 100 uM after 24 hrs using propidium iodide staining by FACS; procedure, shortened: as §1
[13] = test system: HepG2; assay: Effect on morphology in human HepG2 cells assessed as low cellular shape change at 100 uM after 6 hrs by FACS; procedure, shortened: as §4
[14] = test system: HepG2; assay: Cell cycle arrest in human HepG2 cells assessed as accumulation at G1 phase at 75 uM after 24 hrs using propidium iodide staining by FACS; procedure, shortened: as §2
[15] = test system: HepG2; assay: Induction of early apoptosis in human HepG2 cells assessed as number of cells with decreased mitochondrial transmembrane potential at 100 uM after 3 hrs using rhodamine 123 staining by FACS; procedure, shortened: as §3
[16] = test system: HepG2; assay: Cell cycle arrest in human HepG2 cells assessed as accumulation at S phase at 25 uM after 24 hrs using propidium iodide staining by FACS; procedure, shortened: as §2
[17] = test system: HepG2; assay: Cell cycle arrest in human HepG2 cells assessed as accumulation at G1 phase at 100 uM after 24 hrs using propidium iodide staining by FACS; procedure, shortened: as §2
[18] = test system: HepG2; assay: Effect on morphology in human HepG2 cells assessed as low cellular shape change at 100 uM after 9 hrs by FACS; procedure, shortened: as §4
[19] = test system: HepG2; assay: Induction of early apoptosis in human HepG2 cells assessed as number of cells with decreased mitochondrial transmembrane potential at 100 uM after 24 hrs using rhodamine 123 staining by FACS; procedure, shortened: as §3
[20] = test system: HepG2; assay: Cell cycle arrest in human HepG2 cells assessed as accumulation at G2M phase at 75 uM after 24 hrs using propidium iodide staining by FACS; procedure, shortened: as §2
[21] = test system: HepG2; assay: Induction of apoptosis in human HepG2 cells assessed as cellular membrane damage at 100 uM after 3 hrs using propidium iodide staining by FACS; procedure, shortened: as §1
[22] = test system: HepG2; assay: Cell cycle arrest in human HepG2 cells assessed as accumulation at S phase at 50 uM after 24 hrs using propidium iodide staining by FACS; procedure, shortened: as §2
[23] = test system: HepG2; assay: Cell cycle arrest in human HepG2 cells assessed as accumulation at S phase at 75 uM after 24 hrs using propidium iodide staining by FACS; procedure, shortened: as §2
[24] = test system: HepG2; assay: Induction of early apoptosis in human HepG2 cells assessed as number of cells with decreased mitochondrial transmembrane potential at 100 uM after 9 hrs using rhodamine 123 staining by FACS; procedure, shortened: as §3
[25] = test system: HepG2; assay: Effect on morphology in human HepG2 cells assessed as low cellular shape change at 100 uM after 24 hrs by FACS; procedure, shortened: as §4
[26] = test system: HepG2; assay: Cell cycle arrest in human HepG2 cells assessed as accumulation at G2M phase at 25 uM after 24 hrs using propidium iodide staining by FACS; procedure, shortened: as §2
[27] = test system: HepG2; assay: Cell cycle arrest in human HepG2 cells assessed as accumulation at subG1 phase at 25 uM after 24 hrs using propidium iodide staining by FACS; procedure, shortened: as §2
[28] = test system: HepG2; assay: Cell cycle arrest in human HepG2 cells assessed as accumulation at subG1 phase at 100 uM after 24 hrs using propidium iodide staining by FACS; procedure, shortened: as §2

CCCCCCCCCCCC[C@H](O)[C@@H]1CC[C@@H]([C@@H](O)CCCCCCC(O)CCCCC[C@@H](O)CC2=C[C@H](C)OC2=O)O1 (stereo partly drawn) [ANNOMONTACIN]
Activity [1]: 32.4%
Activity [2]: 8.3%
Activity [3]: 50.2%
Flu intensity [4]: 241
Activity [5]: 12.2%
Activity [6]: 32.9%
Activity [7]: 40.1%
Activity [8]: 6.9%
Activity [9]: 54.6%
Activity [10]: 50.7%
Activity [11]: 10.4%
Activity [12]: 69.5%
Activity [13]: 50.5%
Activity [14]: 54.3%
Flu intensity [15]: 367
Activity [16]: 39.1%
Activity [17]: 56.7%
Activity [18]: 75.4%
Flu intensity [19]: 75
Activity [20]: 9.8%
Activity [21]: 7.1%
Activity [22]: 37.1%
Activity [23]: 35.9%
Flu intensity [24]: 213
Activity [25]: 80.1%
Activity [26]: 10.8%
Activity [27]: 4.4%
Activity [28]: 58.3%
